Reference: the EternaBench riboswitch data

System: MS2 coat protein
Assay: apparent Kd, MS2 coat protein; higher = weaker binding; RNA-MaP array; FMN 200 µM where present
In short: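 Two titrations, one without ligand and one with constant ligand, were run with SNAP-549-labelled MS2 coat protein from 0.7 or 1.5 nM, doubling to 3 µM. The targets were designs transcribed by stalled E. coli RNA polymerase on Illumina sequencing-chip clusters, in 100 mM Tris-HCl pH 7.5, 80 mM KCl, 4 mM MgCl2, BSA, DTT, yeast tRNA and Tween-20. The apparent Kd is the median of filtered per-cluster binding-curve fits, with green signal normalised to red-channel RNA signal and control-cluster median Fmax.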

[1] = designed as: OFF switch for flavin mononucleotide, no ligand
[2] = ligand present: flavin mononucleotide, designed as: OFF switch for flavin mononucleotide
[3] = designed as: ON switch for flavin mononucleotide, no ligand
[4] = ligand present: flavin mononucleotide, designed as: ON switch for flavin mononucleotide

Sequence | apparent Kd [1] [nM] | apparent Kd [2] [nM] | apparent Kd [3] [nM] | apparent Kd [4] [nM]
GGAUAGUGAGGAUAUCGAUGUUAGGAGGAGUAGAUAGGAGGCGAGAAGGCACAUGAGGAUCACCCAUGUAUGGA | 58.7 | 45.5 |  | 
UUAGAGGAUUAAGGAUAUGCAGAGAGAUUAUGCGCGUCGCGCACAUGAGGAUCACCCAUGUAAGAGCAGAAGGUAACUAUGAUC | 22.8 | 16.4 |  | 
GUAUUUUAAGUAAGGAUAUACCUCUGGAAACAGAGGUAGAAGGUACAUGAGGAUCACCCAUGUUUCUCUUUUGG | 17 | 23.6 |  | 
AUGGCGACGUAGAAGGGUGACAUGAGGAUCACCCAUGUGCCGAUACUUCUCGAGAUGUGUCGGCCACAGGAUAUACGUACCAUC |  |  | 52.3 | 58.3
AGUAGAUCAGGAUAUACAUAAAUGAUAAUUAUGUAAAUUCUACAUGAGGAUCACCCAUGUAGAAGGGAUCUACA | 14.4 | 14 |  | 
GGACCUCCUGAGGAUAUUGUAUCACCUGAUUGAUAAGAAGGCAGAACAUGAGGAUCACCCAUGUGGGUACUCGG | 168 | 145 |  | 
UUUGACGUCGUAGGAUAUGUAGGAUAUUCCUACAUGAGGAUCACCCAUGUUGACAUGGAAGAAGGACAGAAGGACGAUGUCCAU |  |  | 304 | 5.56
CCUCGGUAGACAGGAUAUCCUUACAUGAGGAUCACCCAUGUAGCAAGACAUGGAGAAGGGUCACUGUGGGUAAAAGCGCAUAUC |  |  | 225 | 14
CUUUUGUGAGGAUAUUAGUAGUAAAUAAAUAAUAUUACUACUGAGAAGGCACAUGAGGAUCACCCAUGUUCCUC | 37 | 302 |  | 
ACGUGUCGUGUAGGAUAUGACACAGGAAACUGGUCAGAAGGACAUGAGGAUCACCCAUGUAAAAUGUUCAAGAAUAACGUAUGC | 43.3 | 108 |  | 
CUCCGACAUGUAGGAUAUGCGUGGCGAAGCUAUGCAGAAGGACAUGAGGAUCACCCAUGUCUUUCCGUCUGCGUACAGACGGAG | 17.4 | 57.3 |  | 
UGUCGGAGCAGAGGAUAUUACAUGAGGAUCACCCAUGUAUGAACCAAUAGCUGGAAACAGCAAUGUAAGAAGGCUGCUCUGACA | 11.5 | 150 |  | 
CGGAAACAAGGAUAUACAUGAGGAUCACCCAUGUCGCUAACUGCGCUCUUGUGAUCCGGUAGAAGGUGUGAAUA | 29.8 | 41 |  | 
UUAAGGGACUGAGGAUAUACAUGAAUUAUGUUUGUAGAAGGCAGAUUGUUAGUUUAUUCACUAUACAUGAGGAUCACCCAUGUU | 25.1 | 20.6 |  | 
CCCAAACUUGGGCUUGGCGGUGCAUAGGAUAUCCUUGGACAUGAGGAUCACCCAUGUACAACUGUGGAGAAGGGUGCAGGGCCU |  |  | 31.2 | 8.61
AAUCCACAUGAGGAUCACCCAUGUGAGGAUAUCGUGCAGAAAAAAAAAAAAAACUGCACGAGAAGGCACAUGGA | 160 | 69.1 |  | 
GGAUAGGACAGAGGAUAUACGUGCUAGAGAUACUAGCAAAAUUUCCUCACAUGAGGAUCACCCAUGUAGAAGGCUGUCCUCUCG | 18 | 409 |  | 
GCACUGGAUGUAGGAUAUCAGGACGAUAAGUCCUGAGAAGGACAUGAGGAUCACCCAUGUAAAACUUCACCAGUGCAUAAUAUA | 13.3 | 15.9 |  | 
GCGUUCUUGUAGAAGGUACAUACGACAUCUUAUAAACGCUUGACACAUGAGGAUCACCCAUGUUGUAAGGAUAUACAUGAACGC |  |  | 6.82 | 7.03

Sequence | apparent Kd [1] [nM] | apparent Kd [2] [nM] | apparent Kd [3] [nM] | apparent Kd [4] [nM]
CUUCGACAUGAGGAUCACCCAUGUCAGGAUAUUGUGUAUCGGGUUUUUUACGGAAAGGCAAGAAGGGAUGUGUG | 29.7 | 24.8 |  | 
UAGUAUAAGGGCAUUAAACAUGAGGAUCACCCAUGUACAAUAGAGGAUAUGCAUUUCGGUUUAGAGUAGAAGGUUAGAGAAUAU | 31.3 | 38.1 |  | 
GGAGCCAGCACCGAGGAUAUUCAUAUUAAAACAUGAGGAUCACCCAUGUAGGCCAGAAGGCCUUGGGAGAAGGCGGACUGGCUCG |  |  | 206 | 11.4
UCGGCGCGAGGAUAUGCGGCUCCUGCUUCGGGCCGGAGCGUACAUGAGGAUCACCCAUGUAGAAGGCGCGCCGC | 12 | 13.9 |  | 
AGAAAUUAGUGAGGAUAUGCAUAAUAUUUAGCUGCAGAAGGCACGGACCACAAGACAUGAGGAUCACCCAUGUGGAAUAUAGAU | 20.1 | 23.4 |  | 
AAAAUGUCAGGAUAUGCGAAGGCGUCUGACGGACGAGGAUUGCAGAAGGGACAUGAGGAUCACCCAUGUAAAAA | 54.5 | 138 |  | 
UUAUACGCUGAGGAUAUUAUCACUGAGAGGUGAUGAGAAGGCGGUACAUGAGGAUCACCCAUGUCUAUGGGCAG | 282 | 240 |  | 
GAGAAGUCAGGAUAUCCAUGGCGGCACUUGCGUGGUGGCGUGGAGAAGGGACAUGAGGAUCACCCAUGUAAAGG | 165 | 157 |  | 
CACGGUGAUGUAGGAUAUACGCUGGAAUACAGCGUAGAAGGACAUGAGGAUCACCCAUGUAAAGUGUCUCCAAAUAACACCGUG | 32.5 | 90.5 |  | 
UGCAUGUAAGGAUAUGCACUGCGCGAGCCUGACUCGCAAAGGCAGAAGGUACAUGAGGAUCACCCAUGUGAGAA | 72.6 | 64.6 |  | 
AAAACGUGAGGAUAUGCACCCACCAAGGUUUUUCGGGUACGACAUGAGGAUCACCCAUGUAGAAGGCACGCAAA | 27.6 | 21.2 |  | 
AAGAAGUCAGGAUAUCCAGCUCGUCACUUGCGUGAUGAGUUGGAGAAGGGACAUGAGGAUCACCCAUGUAAAGG | 202 | 230 |  | 
CAGUACUGAGGAUAUACAUGAGGAUCACCCAUGUCUUAAAAGUAGGAUACUACUAUUAGUAGAAGGCAGUACUG | 13.2 | 34.9 |  | 
GAUUGACAUGAGGAUCACCCAUGUGAGGAUAUCGGCCGGAUCUUGUUAGCUUCCAUCGCGAGAAGGCACAUAGG | 66.1 | 73.5 |  | 
AGCAUGGUAGGAUAUACGGAACAUUAGGGUUUGUUAUGUGGACAUGAGGAUCACCCAUGUAGAAGGGCCGUGCA | 35.6 | 67.5 |  | 
UUACUCAUGUAAGGAUAUGCAGCCGUUUCGGCUGCAGAAGGUACUAUAAUACAUGAGGAUCACCCAUGUCUUUUUAAAUUAGAC |  |  | 111 | 49.7
AAGUCAGCAGGAUAUGCGAUGUUGGGCUAGGUAGCUUGACCACAUGAGGAUCACCCAUGUAGAAGGGCUGGCUA | 17.4 | 14 |  | 
GCCGUAAGUGUGAGGAUAUACCUAUGGAUACAUAGGUAGAAGGCACAUGAGGAUCACCCAUGUUCUUAAUCGGC | 130 | 296 |  | 
CUCUCACAGUCAGGAUAUGACGCGGAACAUGAGGAUCACCCAUGUGACGUCCCUCCAUGUACCCGUCAGAAGGGAUUAAUGGAC | 720 | 480 |  | 

Sequence | apparent Kd [1] [nM] | apparent Kd [2] [nM] | apparent Kd [3] [nM] | apparent Kd [4] [nM]
CUGGUUGUCGUAGGAUAUGUAGGAUAUUCCUACAUGAGGAUCACCCAUGUUCGCAUGGAAGAAGGACAGAAGGACGAUGACCAA |  |  | 1160 | 8.77
GUUAGUUAAGGAUAUACAGGGAGCCGCGGCGUCUCGCCGCAACAUGAGGAUCACCCAUGUAGAAGGUAGCCAUU | 31.3 | 66.6 |  | 
GGUACUCAAAGAGUACCAAUACGAACAUGAGGAUCACCCAUGUAGGAUAUGCUACUCAAAGAGUAGCAGAAGGACAUGCGCCUA | 18.2 | 106 |  | 
UCCGCCAAAGGAUAUACUGGGCGUUAAAAUCCUCUUAAAAGACAUGAGGAUCACCCAUGUAGAAGGUUGAGGAA | 209 | 575 |  | 
GGGCCACAUGAGGAUCACCCAUGUAAGGAUAUGCUAGGGAUGGAAAAAAUUUCGCUAGGCAGAAGGUACUAAAG | 32 | 55.6 |  | 
GUCAGCUCGUGAGGAUAUACAUCACUGCUUCGGCAGUGUAUUAAGAGUACAUGAGGAUCACCCAUGUAGAAGGCACGAGCUGAU | 17.3 | 19.6 |  | 
CUUUUGUGAGGAUAUCAGUAGUAGAACAAUAGUACUACUACUGAGAAGGCACAUGAGGAUCACCCAUGUUCCUC | 62.5 | 455 |  | 
AAUUAACAUGAGGAUCACCCAUGUGAGGAUAUGGUAUUACUUGGACAGCUAUGAUCUACCAGAAGGCACAUCUA | 24.4 | 44.8 |  | 
UUUUUGUCAGGAUAUACGUAGUAGAACAAUAGUACUACUACGUAGAAGGGACAUGAGGAUCACCCAUGUUCCUC | 14.8 | 30.9 |  | 
UUAAUCAUGUAGAAGGACGGAUAUUAAGAGAACGUAGGAUAUACAGAAGACAUGAGGAUCACCCAUGUGAACAUGGUACAUAGG | 241 | 62.5 |  | 
CUGCGGUAGGAGAAGGACGGCGGGUUCUUUUCGUACAUGAGGAUCACCCAUGUAGGAUAUCCUACCUCAGGCGGCCUACUACAG | 5.89 | 7.42 |  | 
CCAGUGUCAGGAUAUAUCACAAAGAACCCAACCGGGCUUUGGUAGAAGGGACAUGAGGAUCACCCAUGUUGUUU | 30.9 | 44 |  | 
AGGAAGUUAGGAUAUGCUGCUCGUCACUUGCGUGAUGAGUAGCAGAAGGGACAUGAGGAUCACCCAUGUAAAGA | 36.8 | 21.9 |  | 
ACAUUGUGAGGAUAUCCGAAGAAGGUCCGGAAGGUUCGGGUGGAGAAGGCACAUGAGGAUCACCCAUGUGUGGG | 51.8 | 137 |  | 
AUUAAUUAAUUAAUACAUGAGGAUCACCCAUGUAAUAAGAUCUAGGAUAUCAGCUCGAUUAGAGCUGAGAAGGAGAUCACAUGU |  |  | 46.8 | 39.5
GCCGGGUAGGCAGGAUAUCCUCGCGCAAACACAUGAGGAUCACCCAUGUACACAAAACGUGAUAUGGAGAAGGGCCGACCCACG |  |  | 24.2 | 5.66
GCACUGGAUGUAGGAUAUCAGGACGAUAAGUCCUGAGAAGGACAUGAGGAUCACCCAUGUGACUCAUAACCAGUGCAUAAUAUA | 27 | 142 |  | 
UGUCGGAGCAGAGGAUAUUACAUGAGGAUCACCCAUGUGGAAGAACCAAGCUGGAAACAGCAAUGUAAGAAGGCUGCUCCGACA | 1010 | 467 |  | 
